Measurements taken from ChEMBL document CHEMBL1128429, “Synthesis and structure-activity relationships of 6-heterocyclic-substituted purines as inactivation modifiers of cardiac sodium channels” (J Med Chem, 1995).
Blank lines part the entries; values can stand above or below the compound they belong to.

How the values were obtained:
[1] = tested on: Sodium channel protein type 5 subunit alpha (Cavia porcellus); assay: Inactivation process of guinea pig cardiac Na channels expressed in xenopus oocytes was determined by measuring increase in current integral in presence of compound versus control at 10 uM; details: oocyte
[2] = Inactivation processes of human heart Na channel expressed in Xenopus oocytes as increase in current at 10 uM; type: functional, Oocyte
Outline: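 Oocytes injected with cRNA transcribed from human cardiac Na channel (HH1) cDNA. Two-microelectrode voltage clamp at 21–23 °C, perfusion buffer with Na raised to 140 mM. Current integrated at −20 mV after the capacity transient settled. Single 10 μM exposure per oocyte; percent change in integral versus control, ± SEM.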

[3] = Effective concentration against Xenopus oocytes expressing human heart Na channel; type: functional, cell-based; details: oocyte
Outline: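 HH1 human cardiac Na channel cRNA in oocytes; perfusate Na 140 mM, 21–23 °C, integral taken at −20 mV. At least three concentrations, n ≥ 3 each, single concentration per oocyte. Pooled data gave the EC50 (nM producing 50% integral increase) by linear regression over the lower, non-blocking range.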

[4] = species: Oryctolagus cuniculus; assay: Antiarrhythmic activity was determined by measuring the concentration that produced a 20 ms increase in ERP; type: functional, Heart
Outline: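 Langendorff-perfused rabbit heart, equilibrated 45 min before control. ERP measured after 15 min exposure to each of five cumulative concentrations: single premature stimulus scanning diastole at twice threshold. Concentration giving a 20 ms ERP increase taken from the concentration–response curve; repeated-measures ANOVA, mean change ± SEM.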

[5] = species: Oryctolagus cuniculus; assay: Concentration which increased contractility by 20% in rabbit; type: functional
Outline: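 Langendorff-perfused rabbit heart, 45 min equilibration, then five cumulative concentrations with 15 min exposure each. Contractility read as dP/dt; the nanomolar concentration raising it by 20% was derived from the concentration–response curve. Repeated-measures ANOVA, mean change from control ± SEM.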

[6] = Effective concentration against Xenopus oocytes expressing guinea pig heart Na channel; type: functional, cell-based, Cavia porcellus; details: oocyte
Outline: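 Guinea pig heart RNA in Xenopus oocytes, voltage clamp at 21–23 °C, integral taken at −10 mV. Three or more concentrations, n ≥ 3 each, one per oocyte. Pooled percent-change data plotted semilogarithmically; EC50 (nM giving 50% integral increase) obtained by linear regression over the range lacking significant current block.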

Compound: O/N=C(/CN1CCN(C(c2ccccc2)c2ccccc2)CC1)Cn1cnc2c(-n3cccc3)ncnc21
- Change [1]: -6%

Compound: Cc1ccccc1C(c1ccccc1)N1CCN(CC(O)Cn2cnc3c(-n4cccc4)ncnc32)CC1 (configuration not stated)
- Change [1]: 209%

Compound: NC(CN1CCN(C(c2ccccc2)c2ccccc2)CC1)Cn1cnc2c(-n3cccc3)ncnc21 (configuration not stated)
- Change [1]: 451%

- EC50 [3]: 1.95 µM
Compound: OC(CN1CCN(C(c2ccccc2)c2ccccc2)CC1)Cn1cnc2c(Cl)ncnc21 (configuration not stated)
- Change [2]: 176%

Compound: Nc1ncnc2c1ncn2C[C@H](O)CN1CCN(C(c2ccccc2)c2ccccc2)CC1
- EC20 [4]: 5.24 µM
- dP/dt [5]: 1140 nM
- Change [1]: -43%

Compound: CC1CN(CC(O)Cn2cnc3c(-n4cccc4)ncnc32)CCN1C(c1ccccc1)c1ccccc1 (configuration not stated)
- Change [1]: 839%

- EC50 [3]: 1.03 µM
Compound: O[C@@H](CN1CCN(C(c2ccccc2)c2ccccc2)CC1)Cn1cnc2c(-c3cccs3)ncnc21
- Change [2]: 116%

Compound: Cc1ccc(C)n1-c1ncnc2c1ncn2CC(O)CN1CCN(C(c2ccccc2)c2ccccc2)CC1 (configuration not stated)
- Change [1]: -47%

- EC50 [3]: 1.26 µM
Compound: Cc1nccn1-c1ncnc2c1ncn2CC(O)CN1CCN(C(c2ccccc2)c2ccccc2)CC1 (configuration not stated)
- EC20 [4]: 0.09 µM
- dP/dt [5]: 60 nM
- Change [2]: 158%

Compound: Cc1ccn(-c2ncnc3c2ncn3CC(O)CN2CCN(C(c3ccccc3)c3ccccc3)CC2)n1 (configuration not stated)
- Change [2]: 40%

Compound: OC(CN1CCN(C2c3ccccc3-c3ccccc32)CC1)Cn1cnc2c(-n3cccc3)ncnc21 (configuration not stated)
- Change [1]: -19%

Compound: OC(CN1CCN(C(c2ccccc2)c2ccncc2)CC1)Cn1cnc2c(-n3cccc3)ncnc21 (configuration not stated)
- Change [1]: 326%

- EC50 [6]: 0.16 µM
- EC50 [3]: 1.6 µM
Compound: O[C@@H](CN1CCN(C(c2ccccc2)c2ccccc2)CC1)Cn1cnc(-c2ccccc2)c2ncnc1-2
- EC20 [4]: 0.141 µM
- dP/dt [5]: 434 nM
- Change [2]: 201%
- Change [1]: 378%

Compound: OC(CN1CCN(C(c2ccccc2)c2ccccc2)CC1)Cn1cnc2c(C#Cc3ccccc3)ncnc21 (configuration not stated)
- Change [1]: 9%

Compound: OC(CN1CCN(Cc2ccccc2)CC1)Cn1cnc2c(-n3cccc3)ncnc21 (configuration not stated)
- Change [1]: 182%

Compound: O=C(C(c1ccccc1)c1ccccc1)N1CCN(CC(O)Cn2cnc3c(-n4cccc4)ncnc32)CC1 (configuration not stated)
- Change [1]: 6%

- EC50 [6]: 0.58 µM
Compound: OC(CN1CCN(C(c2ccccc2)c2ccccc2)CC1)Cn1cnc2c(-n3cccc3)ncnc21 (configuration not stated)
- Change [1]: 542%

Compound: OC(CN1CCN(C(c2ccccc2)c2ccccc2)CC1)Cn1cnc2cccnc21 (configuration not stated)
- Change [1]: 154%

- EC50 [3]: 0.92 µM
Compound: O[C@@H](CN1CCN(C(c2ccccc2)c2ccccc2)CC1)Cn1cnc2c(-n3cncn3)ncnc21
- EC20 [4]: 0.035 µM
- dP/dt [5]: 43 nM
- Change [2]: 393%

- EC50 [6]: 0.585 µM
Compound: Cc1cnn(-c2ncnc3c2ncn3CC(O)CN2CCN(C(c3ccccc3)c3ccccc3)CC2)c1 (configuration not stated)
- EC20 [4]: 0.216 µM
- dP/dt [5]: 300 nM
- Change [1]: 868%

Compound: Nc1ncnc2c1ncn2CCCN1CCN(C(c2ccccc2)c2ccccc2)CC1
- Change [1]: -66%

Compound: C[C@](O)(CN1CCN(C(c2ccccc2)c2ccccc2)CC1)Cn1cnc2c(-n3cccc3)ncnc21
- Change [1]: 34%

- EC50 [6]: 0.399 µM
Compound: N#Cc1ncnc2c1ncn2CC(O)CN1CCN(C(c2ccccc2)c2ccccc2)CC1 (configuration not stated)
- EC20 [4]: 0.26 µM
- dP/dt [5]: 250 nM
- Change [1]: 1328%

- EC50 [6]: 0.796 µM
Compound: OC(CN1CCN(C(c2ccccc2)c2ccccc2)CC1)Cn1cnc2cncnc21 (configuration not stated)
- EC20 [4]: 0.095 µM
- dP/dt [5]: 110 nM
- Change [1]: 288%

- EC50 [3]: 2.8 µM
Compound: O[C@@H](CN1CCN(C(c2ccccc2)c2ccccc2)CC1)Cn1cnc2c(-c3ccncc3)ncnc21
- Change [2]: 99%

- EC50 [6]: 0.204 µM
Compound: OC(CN1CCN(C(c2ccccc2)c2ccccc2)CC1)Cn1cnc2c(-n3cncn3)ncnc21 (configuration not stated)
- EC20 [4]: 0.057 µM
- dP/dt [5]: 60 nM
- Change [1]: 1664%

- EC50 [6]: 1.03 µM
Compound: Nc1ncnc2c1ncn2C[C@@H](O)CN1CCN(C(c2ccccc2)c2ccccc2)CC1
- EC20 [4]: 0.109 µM
- dP/dt [5]: 89 nM
- Change [1]: 139%

- EC50 [3]: 1.25 µM
Compound: O[C@@H](CN1CCN(C(c2ccccc2)c2ccccc2)CC1)Cn1cnc2c(-n3ccnc3)ncnc21
- EC20 [4]: 0.03 µM
- Change [2]: 459%

Compound: OC(COc1cccc2[nH]ccc12)CN1CCN(C(c2ccccc2)c2ccccc2)CC1 (configuration not stated)
- Change [1]: -29%

Compound: OC(CN1CCN(C(c2ccccc2)c2ccccc2)CC1)Cn1cnc2c(N3CCCCC3)ncnc21 (configuration not stated)
- Change [1]: 26%

- EC50 [6]: 0.245 µM
Compound: O[C@@H](CN1CCN(C(c2ccccc2)c2ccccc2)CC1)Cn1cnc2c(-n3cccc3)ncnc21
- Change [1]: 390%

Compound: OC(CN1CCN(C(c2ccccc2)c2ccccc2)CC1)Cn1ccc2cccnc21 (configuration not stated)
- Change [1]: -71%

- EC50 [6]: 1.41 µM
Compound: Nc1ncnc2c1ncn2CC(O)CN1CCN(C(c2ccccc2)c2ccccc2)CC1 (configuration not stated)
- EC20 [4]: 0.307 µM
- dP/dt [5]: 128 nM
- Change [1]: 212%

Compound: OC(CN1CCCN(C(c2ccccc2)c2ccccc2)CC1)Cn1cnc2c(-n3cccc3)ncnc21 (configuration not stated)
- Change [1]: 38%

- EC50 [3]: 2.7 µM
Compound: Cc1nccn1-c1ncnc2c1ncn2C[C@@H](O)CN1CCN(C(c2ccccc2)c2ccccc2)CC1
- Change [2]: 1449%

Compound: OC(CN1CCC(=C(c2ccccc2)c2ccccc2)CC1)Cn1cnc2c(-n3cccc3)ncnc21 (configuration not stated)
- Change [1]: 94%

Compound: O=C(CN1CCN(C(c2ccccc2)c2ccccc2)CC1)Cn1cnc2c(-n3cccc3)ncnc21
- Change [1]: 9%

- EC50 [3]: 0.433 µM
Compound: O[C@@H](CN1CCN(C(c2ccccc2)c2ccccc2)CC1)Cn1cnc(-c2cccs2)c2ncnc1-2
- Change [2]: 437%

- EC50 [3]: 2.1 µM
Compound: O[C@@H](CN1CCN(C(c2ccccc2)c2ccccc2)CC1)Cn1cnc(-c2ccncc2)c2ncnc1-2
- Change [2]: 265%

Compound: O[C@@H](CN1CCN(C(c2ccccc2)c2ccccc2)CC1)Cn1cnc(-c2ncon2)c2ncnc1-2
- Change [2]: -6%

- EC50 [6]: 1.26 µM
Compound: OC(CN1CCN(C(c2ccccc2)c2ccccc2)CC1)Cn1cnc2c(-c3ccccc3)ncnc21 (configuration not stated)
- Change [1]: 151%

- EC50 [3]: 0.078 µM
Compound: O=Cc1cccn1-c1ncnc2c1ncn2C[C@@H](O)CN1CCN(C(c2ccccc2)c2ccccc2)CC1
- EC20 [4]: 0.017 µM
- dP/dt [5]: 17 nM
- Change [2]: 904%

Compound: O[C@@H](CN1CCN(C(c2ccccc2)c2ccccc2)CC1)Cn1cnc2c(-n3cccc3)nc(C(F)(F)F)nc21
- Change [1]: -13%

Compound: OC(CN1CCC(C(O)(c2ccccc2)c2ccccc2)CC1)Cn1cnc2c(-n3cccc3)ncnc21 (configuration not stated)
- Change [1]: -10%

Compound: OC(CN1CCN(C(c2ccccc2)c2ccccc2)CC1)Cn1ccc2ccccc21 (configuration not stated)
- Change [1]: 36%

Compound: OC(CN1CCN(C(c2ccccc2)c2ccccc2)CC1)Cn1cnc2ccccc21 (configuration not stated)
- Change [1]: 42%

- EC50 [3]: 7.26 µM
Compound: O=Cc1ccn(-c2ncnc3c2ncn3C[C@@H](O)CN2CCN(C(c3ccccc3)c3ccccc3)CC2)c1
- Change [2]: 63%

- EC50 [3]: 0.9 µM
Compound: O[C@@H](CN1CCN(C(c2ccccc2)c2ccccc2)CC1)Cn1cnc(-n2cccn2)c2ncnc1-2
- EC20 [4]: 0.074 µM
- dP/dt [5]: 148 nM
- Change [2]: 369%

Compound: CC(c1ccccc1)N1CCN(CC(O)Cn2cnc3c(-n4cccc4)ncnc32)CC1 (configuration not stated)
- Change [1]: -32%

Compound: O[C@@H](CN1CCN(C(c2ccccc2)c2ccccc2)CC1)Cn1cnc2c(-c3ncon3)ncnc21
- Change [2]: 138%

- EC50 [6]: 0.158 µM
Compound: OC(CN1CCN(C(c2ccccc2)c2ccccc2)CC1)Cn1cnc2c(-n3cccn3)ncnc21 (configuration not stated)
- EC20 [4]: 0.081 µM
- dP/dt [5]: 40 nM
- Change [1]: 372%

Compound: OC(CN1CCC(C(c2ccccc2)c2ccccc2)CC1)Cn1cnc2c(-n3cccc3)ncnc21 (configuration not stated)
- Change [1]: 108%

Compound: OC(CN1CCN(C(c2ccccc2)c2ccccc2)CC1)Cn1cnc2c(Cc3ccccc3)ncnc21 (configuration not stated)
- Change [1]: -100%

Compound: Cc1cc2c(n1-c1ncnc3c1ncn3CC(O)CN1CCN(C(c3ccccc3)c3ccccc3)CC1)CCCC2 (configuration not stated)
- Change [1]: 8%

- EC50 [3]: 3.99 µM
Compound: Cc1ncnc2c1ncn2C[C@@H](O)CN1CCN(C(c2ccccc2)c2ccccc2)CC1
- Change [2]: 105%

Compound: c1ccc2c(c1)CCc1ccccc1C2N1CCN(CCCn2cnc3c(-n4cccc4)ncnc32)CC1
- Change [1]: 120%

Compound: CN1CCN(CC(O)Cn2cnc3c(-n4cccc4)ncnc32)CC1 (configuration not stated)
- Change [1]: -35%

Compound: Nc1nc(-c2ccncc2)nc2c1ncn2CC(O)CN1CCN(C(c2ccccc2)c2ccccc2)CC1 (configuration not stated)
- Change [1]: -2%

- EC50 [3]: 0.447 µM
Compound: N#Cc1cccn1-c1ncnc2c1ncn2C[C@@H](O)CN1CCN(C(c2ccccc2)c2ccccc2)CC1
- EC20 [4]: 0.057 µM
- dP/dt [5]: 22 nM
- Change [2]: 456%

Compound: OC(CN1CCN(C(c2ccc(F)cc2)c2ccc(F)cc2)CC1)Cn1cnc2c(-n3cccc3)ncnc21 (configuration not stated)
- Change [1]: 521%

- EC50 [6]: 0.63 µM
Compound: OC(CN1CCN(C(c2ccccc2)c2ccccc2)CC1)Cn1cnc2c(-n3ccnc3)ncnc21 (configuration not stated)
- EC20 [4]: 0.027 µM
- dP/dt [5]: 46 nM
- Change [1]: 680%

Compound: OC(CN1CCN(CC(c2ccccc2)c2ccccc2)CC1)Cn1cnc2c(-n3cccc3)ncnc21 (configuration not stated)
- Change [1]: -47%

Compound: OC(CN1CCN(C(c2ccccc2)c2ccccc2)CC1)Cn1cnc2c(NCc3ccccc3)ncnc21 (configuration not stated)
- Change [1]: -77%
